# Measured values from ChEMBL document CHEMBL3085642, “Synthesis and evaluation of novel 4-nitropyrrole-based 1,3,4-oxadiazole derivatives as antimicrobial and anti-tubercular agents” (Eur J Med Chem, 2013).
# Tests used:
# Candida albicans = assay: Antifungal activity against Candida albicans after 48 hrs by two fold agar dilution method; format: functional
# Procedure, shortened: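 Two-fold serial dilutions in DMSO were tested against C. albicans by agar dilution. Cultures were incubated for 48 h at 35 °C and growth was monitored. MIC was taken as the lowest concentration (highest dilution) that arrested fungal growth.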
# Staphylococcus aureus [1] = assay: Antibacterial activity against methicillin-susceptible Staphylococcus aureus ATCC 35556 by broth dilution method; format: functional
# Vero = assay: Cytotoxicity against african green monkey Vero cells after 72 hrs by MTT assay; format: cell-based; details: Chlorocebus sabaeus
# Procedure, shortened: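 Vero cells were exposed to compounds for 72 h. Viability was measured by cellular conversion of MTT into formazan (non-radioactive proliferation assay), and the cytotoxic concentration was reported as IC50.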
# [2] = tested on: Mycobacterium tuberculosis; assay: Antitubercular activity against Mycobacterium tuberculosis H37Rv after 7 days by resazurin microtitre assay; format: functional; details: 168 h
# Bacillus spizizenii = assay: Antibacterial activity against Bacillus subtilis ATCC 6633 by two fold broth dilution method; format: functional
# Klebsiella pneumoniae = assay: Antibacterial activity against Klebsiella pneumoniae by two fold broth dilution method; format: functional
# Staphylococcus aureus [3] = assay: Antibacterial activity against Staphylococcus aureus ATCC 25923 by two fold broth dilution method; format: functional
# Staphylococcus aureus [4] = assay: Antibacterial activity against methicillin-resistant Staphylococcus aureus ATCC 43866 by broth dilution method; format: functional
# Escherichia coli = assay: Antibacterial activity against Escherichia coli ATCC 25922 by two fold broth dilution method; format: functional
# Staphylococcus aureus [5] = assay: Ratio of ciprofloxacin MIC to compound MIC against Staphylococcus aureus ATCC 25923; format: functional
Structure (SMILES),MIC (Candida albicans) [µg/mL],MIC (Staphylococcus aureus [1]) [µg/mL],IC50 (Vero) [µM],MIC [2] [µg/mL],MIC (Bacillus spizizenii) [µg/mL],MIC (Klebsiella pneumoniae) [µg/mL],MIC (Staphylococcus aureus [3]) [µg/mL],MIC (Staphylococcus aureus [4]) [µg/mL],MIC (Escherichia coli) [µg/mL],Ratio (Staphylococcus aureus [5])
N#Cc1ccc(-c2nnc(-c3cc([N+](=O)[O-])c[nH]3)o2)cc1,3.12,1.56,199,26.8,3.12,25,1.56,3.12,3.12,–
COc1cccc(OC)c1-c1nnc(-c2cc([N+](=O)[O-])c[nH]2)o1,3.12,1.56,170,5.4,3.12,25,1.56,3.12,3.12,–
COc1ccc(-c2nnc(-c3cc([N+](=O)[O-])c[nH]3)o2)cc1,3.12,1.56,409,34,3.12,25,1.56,3.12,6.25,–
O=[N+]([O-])c1c[nH]c(-c2nnc(-c3ccns3)o2)c1,3.12,1.56,532,62.7,3.12,25,1.56,3.12,6.25,–
Cc1ccc(-c2nnc(-c3cc([N+](=O)[O-])c[nH]3)o2)s1,3.12,1.56,329,–,3.12,25,1.56,3.12,6.25,–
O=[N+]([O-])c1c[nH]c(-c2nnc(-c3cccc([N+](=O)[O-])c3O)o2)c1,3.12,1.56,498,1.8,3.12,25,1.56,3.12,6.25,–
O=[N+]([O-])c1c[nH]c(-c2nnc(Cc3ccc(F)c4ccccc34)o2)c1,3.12,1.56,229,64.8,3.12,25,1.56,3.12,3.12,–
O=[N+]([O-])c1c[nH]c(-c2nnc(-c3ccco3)o2)c1,3.12,1.56,370,42.8,1.56,25,0.78,3.12,3.12,2
O=[N+]([O-])c1c[nH]c(-c2nnc(-c3cccs3)o2)c1,6.25,3.12,418,87.1,1.56,25,1.56,3.12,1.56,–
O=[N+]([O-])c1c[nH]c(-c2nnc(-c3ccccc3)o2)c1,12.5,1.56,423,56.3,3.12,25,3.12,3.12,6.25,–
O=[N+]([O-])c1c[nH]c(-c2nnc(-c3ccccc3O)o2)c1,3.12,1.56,375,2.1,3.12,25,1.56,3.12,1.56,–
O=[N+]([O-])c1c[nH]c(-c2nnc(C3(c4ccccc4)CC3)o2)c1,25,1.56,380,56.8,3.12,25,0.78,3.12,1.56,2
Cn1cc([N+](=O)[O-])cc1-c1nnc(-c2cc3cc(Cl)ccc3[nH]2)o1,1.56,0.39,743,24,1.56,12.5,0.39,1.56,1.56,3
C[C@@H]1[C@H](O)[C@@H](C)/C=C/C=C/C=C/C=C/C=C/C=C/C=C/[C@H](O[C@@H]2O[C@H](C)[C@@H](O)[C@H](N)[C@@H]2O)C[C@@H]2O[C@](O)(C[C@@H](O)C[C@@H](O)[C@H](O)CC[C@@H](O)C[C@@H](O)CC(=O)O[C@H]1C)C[C@H](O)[C@H]2C(=O)O [AMPHOTERICIN B],3.12,–,–,–,–,–,–,–,–,–
O=C(O)c1cn(C2CC2)c2cc(N3CCNCC3)c(F)cc2c1=O [CIPROFLOXACIN],–,1.56,–,–,1.56,1.56,1.56,3.12,–,–
NNC(=O)c1ccncc1 [ISONIAZID],–,–,–,0.4,–,–,–,–,–,–
